Autophagy mod: autophagy modulation, high-content screen; MEF GFP-LC3 puncta imaging; test concentration mostly 10 µM; 0.98% of 190,000 active; calls only at 10 µM (by protocol);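 active = percentage of spot-positive cells more than 3 SD above its plate mean, without a fluorescence outlier flag or 80% toxicity; inconclusive = no clear call, values can overlap the other calls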
PTEN del growth: growth suppressors of cells with PTEN tumor suppressor deletion; HCT116 PTEN-null viability, CellTiter-Glo, 60 h; active compounds read low; viability, % at 10 µM; 1.2% of 140,000 active;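 active = viability at or below a set limit, 4 SD under the median of all tested compounds, cut at about 3.7% in these data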;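 also: PTEN knockout HCT116 line with beta catenin targeted HCT116 as companion control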
L major viab: Leishmania major promastigote growth inhibition; Leishmania major promastigotes, resazurin fluorescence viability; inhibition, % at 10 µM; 9% of 200,000 active; in the data active = inhibition above about 50%;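 also: promastigotes grown with compound for 44 hours at 28 °C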
HCT116 bCat-KO: beta-catenin-lacking colon tumor cell growth suppression. viability, % at 10 µM. HCT116 beta-catenin knockout viability, CellTiter-Glo, 60 h; active compounds read low. 1.5% of 140,000 active;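 active = viability at or under a set limit, the compound median less 4 SD, cut at about 6% in these data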
Dynein transport: dynein cargo transport inhibition; 3617.4 mouse cells, GR-EGFP nuclear translocation imaging; test concentration mostly 20 µM; stimulated with dexamethasone, 1 µM; active compounds read low; z-score, hits read low; 0.47% of 220,000 active; AID 1381;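 active = plate z-score of nuclear minus cytoplasmic receptor signal below a set negative limit, without overly bright fluorescence or cell loss, cut at about -3.5 in these data, passing the limit was not always enough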;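 also: z-score of nuclear minus cytoplasmic ring GR-EGFP intensity difference per well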
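Schedule: 48 h induction, then 1 h compound, then 30 min agonist, 37 °C. Buffer or medium: tetracycline-free induction medium containing charcoal-stripped FBS. Reagent: 1.0 µM final dexamethasone stimulus. Evaluation: nuclear versus cytoplasmic GR-EGFP signal, averaged per well. Signal: high-content fluorescence imaging after fixation.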
Lmaj promast 1uM: L. major promastigote growth inhibition, 1 uM repeat. shares compounds with L major viab. resazurin fluorescence, 48 h. inhibition, % at 1 µM. 13% of 1,100 active;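 active = inhibition above about 50% in both repeat tests, limit read from the data; inconclusive = one repeat under the set limit, the other over it; inactive = both repeats under the set limit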
Each line names hits and unclear results; the compound was inactive in the other large screens (follow-up assays come after a bar, where shown); ! = not active in a repeat. In the library only some 9.2% were active in any assay of this set; here they are far more common.

COC(=O)[C@@H]1[C@@H](C(=O)OC)C2(c3ccccc3-c3ccccc32)N(c2ccc(Cl)cc2)N1C#N	Autophagy mod inconclusive, PTEN del growth 1.2, L major viab 74, HCT116 bCat-KO 0.8 | Lmaj promast 1uM 57
CC(Cc1ccsc1)NCc1cn[nH]c1-c1ccc(F)cc1F (stereo not drawn)	none (no result: Autophagy mod, PTEN del growth, L major viab, HCT116 bCat-KO)
CSc1ccccc1C(=O)C1CCCN(Cc2ccccn2)C1 (stereo not drawn)	none (no result: PTEN del growth, HCT116 bCat-KO)
C[C@H]1C[C@@H](C)C(=O)[C@@H]([C@H](O)CC2CC(=O)NC(=O)C2)C1	L major viab 100 (no result: PTEN del growth, HCT116 bCat-KO) | Lmaj promast 1uM 100
C[C@@]1(CO)[C@H](O)CC[C@@]2(C)[C@H]1CC[C@H]1C[C@@H]3C[C@@]12CC[C@]3(O)CO	L major viab 100 | Lmaj promast 1uM 95
O=C(CN1C(=O)CN=C(c2ccccc2Cl)c2cc(Cl)ccc21)NCc1ccco1	L major viab 97
CC(C)CCNC(=O)c1c(N)n(CC2CCCO2)c2nc3ccccc3nc12 (stereo not drawn)	none
CCN(CC)c1ccc(N=Cc2c(O)n(-c3ccc(OC)cc3)c(=O)[nH]c2=O)cc1	none
Cc1ccc(-c2cc(-c3ccc(C)cc3)[n+](C)o2)cc1	L major viab 100 | Lmaj promast 1uM 99
CCC(C)n1c(O)c(C=NCC2CCCO2)c(=O)[nH]c1=S (stereo not drawn)	none (no result: Autophagy mod, PTEN del growth, L major viab, HCT116 bCat-KO)
CN(C)C(=O)Oc1cccc(OCc2n(C)c3ccccc3[n+]2C)c1	none
Nc1c2c(nc3sc4c(c13)CCCCC4)CCCC2	L major viab 93, HCT116 bCat-KO 3.4
C1=C(c2c[nH]c3ccccc23)CCNC1	Autophagy mod inconclusive, L major viab 100 | Lmaj promast 1uM inactive
CCOc1cccc(C2NCc3ccccc3-n3cccc32)c1O (stereo not drawn)	none
CC(=NCc1ccc2c(c1)OCO2)c1c(O)n(-c2ccc(C)cc2)c(=O)[nH]c1=O	none (no result: Autophagy mod, PTEN del growth, L major viab, HCT116 bCat-KO)
Cc1nc2ccccc2c(=O)n1-c1ccc(Cl)cc1[N+](=O)[O-]	none (no result: PTEN del growth, HCT116 bCat-KO)
Cn1nc(-c2ccc(OCC(=O)N3CCN(Cc4ccccc4)CC3)cc2)c2ccccc2c1=O	none
C=CCC1(Nc2ccccc2)CC(C)N(C)CC1C (stereo not drawn)	none (no result: Autophagy mod, PTEN del growth, L major viab, HCT116 bCat-KO)
Nc1ccc2nonc2c1[N+](=O)[O-]	none (no result: PTEN del growth, HCT116 bCat-KO)
CCC(=NCc1ccco1)c1c(O)[nH]c(=O)[nH]c1=O	none
O=P(Nc1cccnc1)(Oc1ccccc1)Oc1ccccc1	L major viab 93 | Lmaj promast 1uM inactive
Cn1cc2c([N+](=O)[O-])cc([N+](=O)[O-])cc2n1	L major viab 100 (no result: PTEN del growth, HCT116 bCat-KO) | Lmaj promast 1uM inactive
Fc1c(F)c(F)c(N2CCNCC2)c(F)c1F	none (no result: PTEN del growth, HCT116 bCat-KO)
O=C1NC(=O)C(=Cc2ccc(-c3cc(Cl)ccc3[N+](=O)[O-])o2)C(=O)N1	L major viab 64 (no result: PTEN del growth, HCT116 bCat-KO)
O=c1[nH]c(=O)n(CCC2=CCCCC2)c(O)c1C=NC1CCN(Cc2ccccc2)CC1	L major viab 83
O=[N+]([O-])c1cccc(CN2CCN(Cc3ccc(Br)cc3)CC2)c1	L major viab 87 (no result: PTEN del growth, HCT116 bCat-KO)
COc1ccccc1C1=NCc2nnc(C)n2-c2ccc(Cl)cc21	L major viab 61 | Lmaj promast 1uM inactive
Cc1cc2c(C(C)C)c(O)c(O)c(C=O)c2c(O)c1-c1c(C)cc2c(C(C)C)c(O)c(O)c(C=O)c2c1O	PTEN del growth 1.9!, HCT116 bCat-KO 4.8
CC1=CC(=C2C(=O)NC(=O)NC2=O)C=C(C(F)(F)F)N1Cc1ccccc1	none (no result: PTEN del growth, HCT116 bCat-KO)
Cc1ccc(-c2nn(Cc3ccccc3)cc2C=O)cc1C	L major viab 54 | Lmaj promast 1uM inactive
c1cc(C2N3CCCN2CC3)ccn1 (stereo not drawn)	none (no result: Autophagy mod, PTEN del growth, L major viab, HCT116 bCat-KO)
COc1ccc(C2SCC(=O)Nc3c2c(=O)[nH]n3C2CCCCC2)cc1 (stereo not drawn)	none
O=C(c1ccc2c3c(cccc13)CC2)C1CCCN(CC2CC2)C1 (stereo not drawn)	L major viab 99 (no result: PTEN del growth, HCT116 bCat-KO)
Cc1cc(S(=O)(=O)NCc2ccccc2)ccc1OCC(=O)N1CCN(C)CC1	none
CCOc1cc(C2NCc3ccccc3-n3cccc32)ccc1O (stereo not drawn)	L major viab 99 | Lmaj promast 1uM inactive
c1ccc(-c2cc(-c3ccccc3)[n+](-c3ccccc3)c(-c3ccccc3)c2)cc1	none (no result: Autophagy mod, PTEN del growth, L major viab, HCT116 bCat-KO)
Cc1cc(C(=O)N=Nc2c(O)n(C)c3ccccc23)c(C)o1	L major viab 69
CCN(CC)CCCOC(=O)C(OC(C)C)(c1ccccc1)c1ccccc1	L major viab 89

Assay outcomes: PubChem BioAssay, several laboratories
